# In the library only some 0.93% were active in any assay of this set; here they are far more common.
# JNK3 blocker: inhibitors of human JNK3 kinase; P53779; purified JNK3 kinase activity, HTS; inhibition, % at 8 µM; 0.61% of 60,000 active; in the data active means inhibition above about 17%
# HEK293 NFkB inh: inhibitors of the PMA/ionomycin-induced NF-kB reporter in HEK293 cells. HEK-293 NF-kB luciferase reporter, luminescence. inhibition, % at 3 µM. 0.21% of 62,000 active;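 active means inhibition above the mean of all tested compounds plus 3 SD, cut at about 40% in these data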
#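 Signal: luciferase luminescence; Material: HEK-293 cells with stable firefly luciferase reporter driven by four HIV NF-kB elements; Probe or stimulus: PMA with ionomycin; Replication: tested once; Times: 1 h compound pretreatment, then 16 h stimulation at 37 °C, 5% CO2; Benchmarks: DMSO and 10 µM reference inhibitor; Evaluation: per-plate % inhibition versus controls.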
# MMP-13 inhibitor: inhibitors of human MMP13; P45452; MMP-13 fTHP FRET cleavage, Mca fluorescence; inhibition, % at 4 µM; 0.07% of 65,000 active;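 active means inhibition above the mean of compound-free control plate wells plus 3 SD, cut at about 14% in these data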
# HePTP inh: human HePTP phosphatase inhibition; inhibition, % at 20 µM; P35236; recombinant HePTP phosphatase activity, OD absorbance; 0.64% of 110,000 active; in the data active means inhibition above about 50%; inconclusive means no clear call, values can overlap the other calls
# Target sequence (P35236 whole entry, looked up): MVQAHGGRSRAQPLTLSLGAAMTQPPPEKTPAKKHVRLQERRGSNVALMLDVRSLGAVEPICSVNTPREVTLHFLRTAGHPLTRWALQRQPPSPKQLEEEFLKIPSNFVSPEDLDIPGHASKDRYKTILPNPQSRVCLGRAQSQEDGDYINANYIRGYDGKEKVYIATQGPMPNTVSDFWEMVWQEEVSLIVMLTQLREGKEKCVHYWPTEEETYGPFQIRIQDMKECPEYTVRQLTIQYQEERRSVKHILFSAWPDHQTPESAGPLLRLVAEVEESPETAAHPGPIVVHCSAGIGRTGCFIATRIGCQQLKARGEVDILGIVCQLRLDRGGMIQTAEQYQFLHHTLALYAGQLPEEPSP
# Hits are given with their value; 0 = inactive; ? = inconclusive; - = no result given.
SMILES,JNK3 blocker,HEK293 NFkB inh,MMP-13 inhibitor,HePTP inh
COc1ccc(OC)c(N2C(=O)NC(=O)C(CCc3ccncc3)(CCc3ccncc3)C2=O)c1,0,0,0,0
O=C1NC(=O)C(CCc2ccncc2)(c2ccccc2)C(=O)N1,0,0,37,0
CCCCN(CC#CCOCCC#N)CCCC,-,-,-,0
NC(=O)CSP(=O)(c1ccccc1)c1ccccc1,0,0,0,0
O=C1NC(=O)N(c2cccc(Br)c2)C(=O)/C1=C/c1ccco1,-,-,-,102
Cn1c(=O)n(CC(=O)N2CCC3(CC2)OCCO3)c(=O)c2ccccc21,0,0,0,0
O=C(CCCCCn1c(=S)[nH]c2ccccc2c1=O)N1CCC2(CC1)OCCO2,28,0,0,0
O=C(CF)NC(=C(Cl)Cl)P(=O)(c1ccccc1)c1ccccc1,-,-,-,103
O=c1c2cc(I)ccc2nc(/C=C/c2cccc([N+](=O)[O-])c2)n1-c1ccccc1,-,-,-,0
O=c1[nH]c(=S)n(-c2ccccc2F)c(O)c1C=C1C=CC=N1,-,-,-,103
Cc1ccccc1OP1(=O)OC(=O)c2cc(Cl)ccc2O1 (stereo not drawn),-,-,-,0
CCOc1ccc(N2C(=O)/C(=C/c3ccc(Br)o3)C(=O)NC2=S)cc1,-,-,-,101
CCn1nc(-c2ccccc2)nc2c(=O)n(C)c(=O)nc1-2,55,90,0,?
O=C(c1ccccc1)c1cc(Cl)ccc1NC(=O)c1nc[nH]c1C(=O)N1CCOCC1,-,-,-,0
CN1C(=O)NC(=O)/C(=C/c2ccc(Br)o2)C1=O,-,-,-,76
CCOc1ccc(N2C(=O)/C(=C/c3ccc(C)o3)C(=O)NC2=S)cc1,-,-,-,0

# Bioassay records: PubChem BioAssay, several laboratories
